Assay outcomes: PubChem BioAssay, several laboratories
OXTR potentiate = human OXTR potentiators, primary screen, fluorescence, CHO-OTR cells, Fluo-8 calcium | Oxytocin receptor (Homo sapiens), P30559 | Fluo-8 calcium fluorescence, potentiator mode; 0% = oxytocin EC15, 100% = EC100 | activation, % at 3 µM | hit rate 0.061% among 320,000 | AID 2445, 2010;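 active = activation above that plate's cutoff, the mean activation of tested compounds plus 3 SD, cut at about 6.6% in these data, passing the limit was not always enough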;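 note: 100% uses oxytocin at 75 nM as the full agonist control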
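assay system = CHO-OTR cells, human receptor | schedule = compound 6 min at room temperature before oxytocin, 100 s read | detection = Fluo-8 intracellular calcium fluorescence, ex 470-495, em 515-575 nm | evaluation = normalized max/min fluorescence ratio, % activation | control set = EC15 oxytocin alone as 0%, 75 nM oxytocin (EC100) as 100%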
V1aR counter = agonists of human V1a receptor, primary screen, counter-screen for OXTR agonist project, fluorescence, CHO-V1R cells | Vasopressin V1a receptor (Homo sapiens), P37288 | Fluo-8 calcium fluorescence, agonist mode; 0% DMSO, 100% 3 nM vasopressin | hit rate 0.25% among 320,000 | activation, % at 3 µM | AID 2797, 2010;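 active = activation above the mean activation of all tested compounds plus 3 SD, per screening run, cut at about 20% in these data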;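 note: signal is peak over basal fluorescence ratio across a 100 second FLIPR read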
zfTRPN1 agonist = zebrafish TRPN1 channel agonists, primary screen, cell-based, HEK293, calcium fluorescence; activation, % at 3 µM; hit rate 0.18% among 220,000; HEK293 zebrafish TRPN1-YFP, Fluo-8 calcium fluorescence; 100% = response to 87 µM carbachol; transient receptor potential cation channel N1 (TRPN1/NompC), Danio rerio;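 active = activation above its plate's cutoff, the mean activation of test wells on that plate plus 3 SD, cut at about 19% in these data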;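 note: 0% = DMSO alone and 100% = 87 µM carbachol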
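Control set: carbachol 87 µM as high control, DMSO as low control; system: HEK293 stable line with zebrafish TRPN1-YFP; read-out: % activation versus carbachol response; detection: intracellular calcium fluorescence with Fluo-8; doses: single test compound dose, 3 µM nominal, 0.3% DMSO; schedule: dye 1 h 37 °C plus 30 min RT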
TRPML3 ag = human TRPML3 channel agonists, primary screen, cell-based, HEK293 TRPML3-YFP, Fluo-8 calcium fluorescence, 3 µM | AID 1448, 2008 | Mucolipin-3 (Homo sapiens), Q8TDD5 | 100% = the carbachol control signal | activation, % at 3 µM | hit rate 0.29% among 220,000;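 active = activation above its plate's cutoff, the mean activation of the plate's test wells plus 3 SD, cut at about 12% in these data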;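 note: 0% = DMSO only wells and 100% = carbachol wells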
Target sequence (Q8TDD5 whole entry, looked up): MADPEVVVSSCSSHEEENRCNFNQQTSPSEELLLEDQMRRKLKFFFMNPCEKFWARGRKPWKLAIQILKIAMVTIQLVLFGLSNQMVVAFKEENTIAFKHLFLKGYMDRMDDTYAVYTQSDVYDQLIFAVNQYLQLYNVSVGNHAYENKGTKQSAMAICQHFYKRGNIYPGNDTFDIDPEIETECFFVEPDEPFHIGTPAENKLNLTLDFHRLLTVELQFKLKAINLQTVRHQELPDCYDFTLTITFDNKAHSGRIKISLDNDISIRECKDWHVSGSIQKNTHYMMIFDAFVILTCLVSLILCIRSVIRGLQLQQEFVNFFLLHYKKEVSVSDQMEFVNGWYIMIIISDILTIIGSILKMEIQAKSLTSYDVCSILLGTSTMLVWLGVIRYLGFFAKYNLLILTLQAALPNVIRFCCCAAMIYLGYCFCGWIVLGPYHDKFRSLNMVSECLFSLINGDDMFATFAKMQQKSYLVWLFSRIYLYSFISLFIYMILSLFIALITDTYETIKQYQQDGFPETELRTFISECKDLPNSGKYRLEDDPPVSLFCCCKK
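Material: TRPML3-YFP stable HEK293 cells | Dosing: One concentration, 3 µM nominal, 0.3% DMSO | Timing: 125 s total fluorescence read per well | Technique: Fluo-8 calcium dye fluorescence, ex 470-495, em 515-575 nm | Measure: Percent activation from peak-to-basal fluorescence ratio, scaled between DMSO and carbachol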
CRFR2-BP ag = agonists of CRF-BP/CRF-R2 complex, primary screen, cell-based, HEK293, calcium dye fluorescence, uHTS. activation, % at 13.2 µM. calcium dye fluorescence (FLIPR); percent of saturating CRF peptide response. CRF-binding protein / CRF receptor 2 complex (human). hit rate 0.46% among 350,000;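 active = activation of at least 50%, plus an integration ratio under a set limit after plate pattern correction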;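 note: plate controls were neutral control wells without compound for no effect and CRF at EC100 for full effect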
OXTR agonist = human OXTR agonists, primary screen, fluorescence, CHO-OTR cells, Fluo-8 calcium; Oxytocin receptor (Homo sapiens), P30559; AID 2435, 2010; activation, % at 3 µM; hit rate 0.32% among 320,000; Fluo-8 calcium fluorescence; normalized: DMSO 0%, oxytocin 100%;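 active = activation above the mean of all tested compounds plus 3 SD, cutoff set per screening run, cut at about 20% in these data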;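 note: peak over basal fluorescence ratio from a 100 s FLIPR kinetic read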
* marks the source's active call; other numbers are inactive results; x = no result shown. In the library only some 0.85% were active in any assay of this set; here they are far more common.

SMILES	OXTR potentiate	V1aR counter	zfTRPN1 agonist	TRPML3 ag	CRFR2-BP ag	OXTR agonist
CCC1CCCCN1CCCNC(=O)C1CCCN(S(=O)(=O)N2CC(C)CC(C)C2)C1 (configuration not stated)	-2	1	x	x	-2	-1
NC(=O)C1=C(c2ccccc2)c2ccccc2C1=O	x	x	x	x	67*	x
COc1ccc(N/C(N)=N/c2nc(C)cc(C)n2)cc1	x	x	x	x	70*	x
CN(C)c1ccc(/C=C2\C(=N)N3C(=NC2=O)Sc2cc(S(C)(=O)=O)ccc23)cc1	-2	6	6	1	x	10
CCOc1ccc(NC(=S)N2CCN(S(=O)(=O)c3ccccc3)CC2)cc1	x	x	x	x	0	x
NC(=O)Cc1ccc(C(=O)CSc2nnc(-c3ccncc3)n2C2CC2)s1	-2	2	x	x	0	1
COc1cccc(CN2CC(C(=O)NCc3ncc(C)[nH]3)CCC2=O)c1 (configuration not stated)	-2	1	x	x	-1	0
Cc1ccc(S(=O)(=O)N2CCC(=O)N(C(COCc3ccccc3)C(C)C)CC2)cc1 (configuration not stated)	-5	-1	1	1	-2	-2
Cn1cc(C2=C(c3ccc(Cl)cc3Cl)C(=O)NC2=O)c2ccccc21	-11	31*	x	x	144*	29*
COc1ccc(Cl)cc1NC(=O)CCN1C(=O)C2C3C=CC(C4CC34)C2C1=O (configuration not stated)	-5	0	x	x	-2	1
Cc1ccc(S(=O)(=O)N2CCC(=O)N(C(COCc3ccc(Cl)cc3)C(C)C)CC2)cc1 (configuration not stated)	-9	1	-1	14*	-2	-2
COc1ccc(N2CCN(C3CCCCC3NS(=O)(=O)c3ccc(Cl)cc3)CC2)cc1 (configuration not stated)	-10	-1	x	x	70*	-1
CSc1nnc(C)c(/C=C/Nc2ccc(F)cc2F)n1	0	2	0	1	1	1
COc1ccc(/C=C2/SC(=S)N(Cc3ccccc3)C2=O)cc1O	x	x	x	x	-1	x
O=C(CCC1CCCC1)c1c(O)c2ccccc2oc1=O	-5	0	1	1	89*	-1
Cn1c(CN2CCCCC2)nc2cc(NS(=O)(=O)c3ccc(Cl)cc3)ccc21	-12	32*	3	3	86*	34*
COc1ccc(S(=O)(=O)N2CCOCC2)cc1NC(=O)CN1C(=O)NC2(CCC(C)CC2)C1=O (configuration not stated)	x	x	x	x	-1	x
O=C(NCc1ccco1)c1cccc2c1C(=O)c1ccc(N3CCC(Cc4ccccc4)CC3)cc1S2(=O)=O	-10	13	x	x	62*	15
Nc1nc2n(n1)C(c1cccc(Br)c1)CC(c1ccc(F)cc1)N2 (configuration not stated)	-18	4	11	3	54*	9
O[C@H]1CN(CC2CCCCC2)[C@@H](c2ccccc2)C[C@@H]1n1cc(C2CC2)nn1	x	x	x	x	3	x
CC(C)N1CCc2c(sc(NC(=O)c3ccc(S(=O)(=O)N4CCOCC4)cc3)c2C#N)C1	-2	1	4	1	131*	2
CCN(CC)S(=O)(=O)c1ccc(C(=O)OCCN2C(=O)c3cccc4c(N5CCOCC5)ccc(c34)C2=O)cc1	4	3	2	2	184*	1
COc1ccccc1C(=O)NNC(=S)NC(=O)c1cccs1	-17	51*	x	x	x	30*
CCN(CCn1cccn1)C(=O)CCc1nnc(CCCc2ccccc2)o1	-5	0	44*	26*	-1	0
COCCn1c(=O)[nH]c(=O)c2cc(C(=O)c3cc(Cl)ccc3O)cnc21	-10	2	2	1	99*	1
SMILES	OXTR potentiate	V1aR counter	zfTRPN1 agonist	TRPML3 ag	CRFR2-BP ag	OXTR agonist
CCc1ccc(Cn2nnc(C(=O)Nc3ccc(OC)cc3OC)c2N)cc1	-6	24*	7	2	16	29*
Cn1c2ccccc2c(=O)c2c(=O)n(C3CCCCC3)c(-c3ccco3)nc21	-3	29*	3	1	99*	17
COc1ccc(O)c(/C=C2/SC(=S)N(Cc3ccccc3)C2=O)c1	-7	1	x	x	74*	1
O=C(NC(=S)Nc1ccc(F)cc1)c1ccc2c(c1)OCCO2	-8	4	6	2	93*	4
CNS(=O)(=O)c1cc(N(C)S(=O)(=O)c2ccc(C)cc2)c(C)cc1C	-5	0	0	2	-1	0
Cc1c(C(=O)N2CCOCC2)sc(NC(=O)C(C)C)c1C#N	-14	0	x	x	-2	0
Cc1nc(NC(=O)COC(=O)CCS(=O)(=O)c2ccccc2Cl)c(Cl)cc1Cl	-6	0	-2	-1	-2	0
COc1ccc(/C=C2/SC(c3ccc(C)cc3)=NC2=O)cc1OC	-26	2	4	1	36	3
COc1ccc(/C=C2\SC(=O)N(CC(=O)NC3C=CS(=O)(=O)C3)C2=O)cc1 (configuration not stated)	-6	-1	x	x	0	0
COc1ccc(/C=C2\SC(=O)NC2=S)cc1OC	-13	36*	74*	43*	15	29*
O=C1Cc2ccccc2Sc2ccc(O)cc21	-10	4	-1	3	92*	-1
CCNc1c(NC(=O)COc2ccc(Cl)cc2)c(=O)oc2ccccc12	-8	3	x	x	0	2
O=C(Nc1ccc(OCc2ccccc2)cc1)c1cccnc1	-16	22*	2	1	0	21*
CCCN1C(=O)c2cccc3c(N4CCCCC4)ccc(c23)C1=O	-4	3	23*	7	206*	5
O=C(N/N=C/c1cc(Br)cc(Br)c1O)c1cccc(S(=O)(=O)N2CCOCC2)c1	-1	1	1	2	69*	1
Sc1nnc(-c2ccc(Cl)cc2)n1Cc1ccccc1	-1	0	x	x	1	0
CCCN(CCC)S(=O)(=O)c1ccc(C(=O)Nc2nnc(-c3cc(OC)cc(OC)c3)o2)cc1	0	1	0	0	1	0
CC(C)(C)N(NC(=O)Nc1ccc(F)cc1)C(=O)c1ccccc1	-2	1	1	0	-3	0
